Experimental data: PMC3951241 (Journal of medicinal chemistry, 2013)
Read-outs that look alike come from different tables or passages of the source.

Experiments:
[1] = system: tadpoles; experiment: Tadpole loss of righting reflex; type: in vivo; details: for tadpole LRR EC50: loss of righting reflex, None = no effect at 10 μM; for tadpole LRR EC50 / Tadpole LSR EC50: ± SEM; for Tadpole LSR EC50: loss of swimming reflex, None = all animals had a swimming response at 10 μM test compound; for EC50: read-out: Tadpole LSR EC50
[2] = system: mice; experiment: Anesthesia; type: in vivo, mouse; details: tail vein injection
Summary of the method: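 Mice received test compound by tail vein injection, dissolved in 22.5% aqueous 2-(hydroxypropyl)-β-cyclodextrin. Lower doses were made by serial dilution of the 8 mg/kg stock solution with 0.9% saline. Anesthesia was scored as loss of righting reflex (LRR), and LRR duration was recorded at each dose.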

[3] = system: picrotoxin binding site on the heterogeneous GABAA receptors found in rat brain membranes; experiment: [35S]TBPS displacement from rat brain membranes; details: comparison of IC50 values
[4] = target: rat wild type α1β2γ2L GABAA receptors (Rattus norvegicus, UniProt P62813+P63138); experiment: Single-channel recordings in HEK 293 cells; type: cell-based; details: 50 μM GABA + 20 μM compound; for OT long, mean duration of the longest-lived intracluster open time component: 4-7 patches
Summary of the method: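 Single-channel currents from the rat wild-type α1β2γ2L GABAA receptor, activated by 50 μM GABA alone (control) or with 20 μM test compound; 4-7 patches per condition. Intracluster open-time histograms were fitted to sums of two or three exponentials, and closed-time histograms to three. Mean duration and fraction of the longest open component, and fraction of the longest closed component, were analysed statistically.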

[5] = system: tadpoles; details: cited from earlier work
[6] = system: mice; details: tail vein injection, previously found ref 15, cited from earlier work

C[C@@]12CC[C@H]3[C@@H](CC[C@@H]4C[C@@H](O)CC[C@]43C)[C@@H]1CC(=O)C2 (single isomer, unassigned) [ent-7, (3β,5β,8α,9β,10α,13α,14β)-3-Hydroxyandrostan-16-one]
fold lower tadpole LRR EC50 relative to ent-1 ([1]; comparison of EC50 values): ~ three | fold lower tadpole LSR EC50 relative to ent-1 ([1]; comparison of EC50 values): ~ three | duration of LRR in mice ([2]; 8 mg/kg): about 3 min | duration of LRR in mice ([2]; 16 mg/kg): about 7 min | fold increase in [35S]TBPS displacement potency relative to ent-1 [3]: about four | OT long, mean duration of the longest-lived intracluster open time component [4]: 12.4 ± 3.4 ms | closed time, first listed component, duration ([4]; sample patch of Figure 3): 0.27 ms | closed time, first listed component, fraction ([4]; sample patch of Figure 3): 71% | closed time, second listed component, duration ([4]; sample patch of Figure 3): 2.1 ms | closed time, second listed component, fraction ([4]; sample patch of Figure 3): 24% | closed time, third listed component, duration ([4]; sample patch of Figure 3): 25.0 ms | closed time, third listed component, fraction ([4]; sample patch of Figure 3): 5% | open time, first listed component, duration ([4]; sample patch of Figure 3): 0.64 ms | open time, first listed component, fraction ([4]; sample patch of Figure 3): 39% | open time, second listed component, duration ([4]; sample patch of Figure 3): 10.9 ms | open time, second listed component, fraction ([4]; sample patch of Figure 3): 61%

CO[C@H]1[C@H](O)CC[C@]2(C)[C@H]3CC[C@]4(C)C(=O)CC[C@H]4[C@@H]3CC[C@@H]12 [compound 3, (3α,4β,5α)-3-Hydroxy-4-methoxyandrostan-17-one]
tadpole LRR EC50 [1]: None | Tadpole LSR EC50 [1]: None

CO[C@@H]1C[C@]2(C)[C@H](CC[C@@H]3[C@@H]2CC[C@@]2(C)C(=O)CC[C@@H]32)C[C@H]1O (single isomer, unassigned) [ent-2, (2α,3β,5β,8α,9β,10α,13α,14β)-3-Hydroxy-2-methoxyandrostan-17-one]
EC50 [1]: > 10 µM | fold decrease in [35S]TBPS displacement potency relative to ent-1 [3]: about 21 fold

O=C1C[C@@H]2CC[C@H]3[C@@H](CC[C@@H]4C[C@@H](O)CC[C@H]43)[C@@H]2C1 (single isomer, unassigned) [ent-12, (3β,5β,8α,9β,10α,13α,14β)-3-Hydroxygonan-16-one]
tadpole LRR EC50 [1]: neither LRR nor LSR and None | Tadpole LSR EC50 [1]: neither LRR nor LSR and None | OT long, mean duration of the longest-lived intracluster open time component [4]: 11.5 ± 3.3 ms | closed time, first listed component, duration ([4]; sample patch of Figure 3): 0.25 ms | closed time, first listed component, fraction ([4]; sample patch of Figure 3): 54% | closed time, second listed component, duration ([4]; sample patch of Figure 3): 2.0 ms | closed time, second listed component, fraction ([4]; sample patch of Figure 3): 24% | closed time, third listed component, duration ([4]; sample patch of Figure 3): 27.8 ms | closed time, third listed component, fraction ([4]; sample patch of Figure 3): 22% | open time, first listed component, duration ([4]; sample patch of Figure 3): 0.29 ms | open time, first listed component, fraction ([4]; sample patch of Figure 3): 29% | open time, second listed component, duration ([4]; sample patch of Figure 3): 2.1 ms | open time, second listed component, fraction ([4]; sample patch of Figure 3): 23% | open time, third listed component, duration ([4]; sample patch of Figure 3): 13.2 ms | open time, third listed component, fraction ([4]; sample patch of Figure 3): 48%

CO[C@@H]1C[C@]2(C)[C@H](CC[C@H]3[C@@H]4CC(=O)C[C@]4(C)CC[C@@H]32)C[C@H]1O (single isomer, unassigned) [ent-8, (2α,3β,5β,8α,9β,10α,13α,14β)-3-Hydroxy-2-methoxyandrostan-16-one]
fold higher tadpole LRR EC50 relative to ent-7 ([1]; comparison of EC50 values): ~ five | fold higher tadpole LSR EC50 relative to ent-7 ([1]; comparison of EC50 values): ~ five | fold decrease in [35S]TBPS displacement potency relative to ent-7 [3]: about 37 fold

C[C@]12CC[C@@H](O)C[C@@H]1CC[C@@H]1[C@@H]2C(=O)C[C@]2(C)/C(=C\C#N)CC[C@@H]12 [compound 4, [3α,5α,17(20)Z]-3-Hydroxy-11-oxopregn-17(20)-ene-21-nitrile]
EC50 ([5]; read-out: Tadpole LSR EC50, loss of swimming reflex, literature values ref 15): 5.48 ± 0.2 µM | EC50 ([5]; read-out: tadpole LRR EC50, loss of righting reflex, literature values ref 15): 1.44 ± 0.2 µM

CC(=O)[C@H]1CC[C@H]2[C@@H]3CC[C@H]4C[C@H](O)CC[C@]4(C)[C@H]3CC[C@]12C [compound 5, allopregnanolone]
EC50 ([5]; read-out: Tadpole LSR EC50, loss of swimming reflex, literature values ref 46): 5.5 ± 0.5 µM | EC50 ([5]; read-out: tadpole LRR EC50, loss of righting reflex, literature values ref 46): 0.42 ± 0.04 µM

C[C@]12CC[C@@H](O)C[C@@H]1CC[C@@H]1[C@@H]2CC[C@]2(C)C(=O)CC[C@@H]12 [compound 1, Androsterone]
EC50 ([5]; read-out: tadpole LRR EC50, loss of righting reflex, literature values ref 9): 3.38 ± 0.9 µM

CC(=O)[C@H]1CC[C@H]2[C@@H]3CC[C@H]4C[C@H](O)CC[C@]4(C)[C@H]3C(=O)C[C@]12C [compound 6, alphaxalone]
duration of LRR in mice ([2]; 16 mg/kg): about 4 min | EC50 ([5]; read-out: Tadpole LSR EC50, loss of swimming reflex, literature values ref 48): 5.48 ± 0.11 µM | EC50 ([5]; read-out: tadpole LRR EC50, loss of righting reflex, literature values ref 48): 1.12 ± 0.14 µM | duration of LRR in mice ([6]; 8 mg/kg): less than 1 min | threshold dose for LRR in mice [6]: 8 mg/kg

CO[C@H]1[C@H]2CC[C@H]3[C@@H]4CC(=O)C[C@]4(C)CC[C@@H]3[C@]2(C)CC[C@@H]1O (single isomer, unassigned) [ent-9, (3β,4α,5β,8α,9β,10α,13α,14β)-3-Hydroxy-4-methoxyandrostan-16-one]
duration of LRR in mice ([2]; 2 mg/kg (threshold dose)): about 1 min | duration of LRR in mice ([2]; 4 mg/kg): about 5 min | duration of LRR in mice ([2]; 8 mg/kg): about 9 min | threshold dose for LRR in mice [2]: 2 mg/kg | OT long, mean duration of the longest-lived intracluster open time component [4]: 17.7 ± 6.6 ms | closed time, first listed component, duration ([4]; sample patch of Figure 3): 0.24 ms | closed time, first listed component, fraction ([4]; sample patch of Figure 3): 67% | closed time, second listed component, fraction ([4]; sample patch of Figure 3): 28% | closed time, third listed component, duration ([4]; sample patch of Figure 3): 14.3 ms | closed time, third listed component, fraction ([4]; sample patch of Figure 3): 6% | open time, first listed component, duration ([4]; sample patch of Figure 3): 0.80 ms | open time, first listed component, fraction ([4]; sample patch of Figure 3): 52% | open time, second listed component, duration ([4]; sample patch of Figure 3): 30.3 ms | open time, second listed component, fraction ([4]; sample patch of Figure 3): 48%

CO[C@H]1C[C@@]2(C)[C@@H](CC[C@@H]3[C@@H]2CC[C@]2(C)C(=O)CC[C@@H]32)C[C@@H]1O [compound 2, (2β,3α,5α)-3-Hydroxy-2-methoxyandrostan-17-one]
EC50 [1]: > 10 µM | fold decrease in [35S]TBPS displacement potency relative to steroid 1 [3]: about five
